Measurements as given in the array DNA melting data of Ke et al. (doi:10.1101/2024.01.08.574731).

What was measured:
[1] = melting temperature; fluorescence melt of hairpins on a sequencing array, two-state fit, raised by 9.35 °C to match UV melts; details: sodium 0.088 M
Outline: (§1)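 Melting temperature and folding enthalpy were obtained by bootstrapped two-state fitting. Fits used Cy3 fluorescence of library hairpins with annealed Cy3 and quencher oligos on a sequenced MiSeq flow cell, imaged in 50 mM Na-HEPES pH 8.0, 25 mM NaCl in 2.5 °C steps up to 60 °C and normalised to pre-quench Cy3 and control constructs. Four replicates were combined by inverse-variance weighting, and fitted temperatures were raised by 9.35 °C to match UV melts.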

[2] = folding enthalpy; higher = less favourable; fluorescence melt of hairpins on a sequencing array, two-state fit; details: sodium 0.088 M
Outline: as §1

GCAGGGCGAAAGCGCAGC ((.(.((....)).).)) gave a Tm [1] of 54.8 °C and a folding enthalpy [2] of -11.9 kcal/mol.
Work on GCAGGGGCGAAAGCCTGC (((..(((....)))))) yielded a Tm [1] of 53.7 °C and a folding enthalpy [2] of -17.6 kcal/mol.
For GCAGGTCCGAAAGGATGC (((..(((....)))))), the Tm [1] was 37.7 °C and the folding enthalpy [2] was -16.6 kcal/mol.
With GCAGGTCGAAAGACTTGC (((.(((....))).))) the Tm [1] was 56.7 °C and the folding enthalpy [2] was -41.2 kcal/mol.
With GCAGGTGGAAACATCTGC ((((.((....)).)))) the Tm [1] was 52.9 °C and the folding enthalpy [2] was -37.8 kcal/mol.
For GCAGGTGGAAACGCTTGC (((.(.(....).).))), the Tm [1] was 46.6 °C and the folding enthalpy [2] was -23 kcal/mol.
Work on GCAGTACGAAAGTATTGC (((.(((....))).))) yielded a Tm [1] of 52.8 °C and a folding enthalpy [2] of -45.2 kcal/mol.
In the case of GCAGTAGGAAACTACTGC (((((((....))))))), the Tm [1] is reported as 64.6 °C and the folding enthalpy [2] is reported as -54 kcal/mol.
GCAGTCCGAAAGGAATGC (((.(((....))).))) gave a Tm [1] of 62.1 °C and a folding enthalpy [2] of -38.1 kcal/mol.
GCAGTCCGAAAGGAGTGC (((.(((....))).))) showed a Tm [1] of 65.8 °C and a folding enthalpy [2] of -47.7 kcal/mol.
With GCAGTCCGAAAGGATTGC (((.(((....))).))) the Tm [1] was 60.2 °C and the folding enthalpy [2] was -46.3 kcal/mol.
In the case of GCAGTCGAAAGACACTGC ((((((....)))..))), the Tm [1] is reported as 43.5 °C and the folding enthalpy [2] is reported as -18 kcal/mol.
With GCAGTCGAAAGACCTTGC ((((((....)))..))) the Tm [1] was 33.8 °C and the folding enthalpy [2] was -13.3 kcal/mol.
Sequence GCAGTCGAAAGACTTTGC ((((((....)))..))) has a Tm [1] of 35.7 °C and a folding enthalpy [2] of -17.7 kcal/mol.
Work on GCAGTCGGAAACGACCGC ((.((((....)))).)) yielded a Tm [1] of 52 °C and a folding enthalpy [2] of -27.3 kcal/mol.
GCAGTCGGAAACGATTGC (((.(((....))).))) gave a Tm [1] of 54.4 °C and a folding enthalpy [2] of -43.6 kcal/mol.
GCAGTCTCGAAAGAGTGC (((..(((....)))))) showed a Tm [1] of 45.8 °C and a folding enthalpy [2] of -25.4 kcal/mol.
GCAGTGCGAAAGCATCGC ((..(((....)))..)) gave a Tm [1] of 55.2 °C and a folding enthalpy [2] of -14.9 kcal/mol.
Sequence GCAGTGCGAAAGCCCTGC ((((.((....)).)))) has a Tm [1] of 61.8 °C and a folding enthalpy [2] of -32.8 kcal/mol.
Work on GCAGTGCGAAAGCGATGC (((..((....))..))) yielded a Tm [1] of 62.4 °C and a folding enthalpy [2] of -30.6 kcal/mol.
GCAGTGCGAAAGCTCCGC ((.(.((....)).).)) gave a Tm [1] of 47.9 °C and a folding enthalpy [2] of -11.9 kcal/mol.
GCAGTGGAAACACTGC ((((((....)))))) showed a Tm [1] of 68.5 °C and a folding enthalpy [2] of -32.9 kcal/mol.
Work on GCAGTGGCGAAAGCCTGC (((..(((....)))))) yielded a Tm [1] of 58.3 °C and a folding enthalpy [2] of -19.3 kcal/mol.
For GCAGTGGGAAACTACTGC (((((.(....).))))), the Tm [1] was 54.2 °C and the folding enthalpy [2] was -37.9 kcal/mol.
With GCAGTTGAAAAACTGC ((((((....)))))) the Tm [1] was 58.9 °C and the folding enthalpy [2] was -37.8 kcal/mol.
Sequence GCAGTTGGAAACAACTAC (.(((((....))))).) has a Tm [1] of 37.5 °C and a folding enthalpy [2] of -17.1 kcal/mol.
With GCATAAGGAAACTTATGC (((((((....))))))) the Tm [1] was 54.7 °C and the folding enthalpy [2] was -39.1 kcal/mol.
Work on GCATACCGAAAGGTCTGC (((.(((....))).))) yielded a Tm [1] of 51.4 °C and a folding enthalpy [2] of -33.5 kcal/mol.
Work on GCATACGAAAGTATGTGC ((((((....)))..))) yielded a Tm [1] of 52.2 °C and a folding enthalpy [2] of -23 kcal/mol.
With GCATACGCGAAAGCGTGC (((..(((....)))))) the Tm [1] was 48.7 °C and the folding enthalpy [2] was -10.8 kcal/mol.
For GCATACGGAAACATATGC (((((.(....).))))), the Tm [1] was 37 °C and the folding enthalpy [2] was -24.4 kcal/mol.
In the case of GCATACGGAAACGCATGC ((((.((....)).)))), the Tm [1] is reported as 48.5 °C and the folding enthalpy [2] is reported as -34.5 kcal/mol.
GCATACGGAAACGTACGC ((.((((....)))).)) showed a Tm [1] of 44.2 °C and a folding enthalpy [2] of -31.4 kcal/mol.
Sequence GCATACGGAAACGTATAC (.(((((....))))).) has a Tm [1] of 34.9 °C and a folding enthalpy [2] of -16.9 kcal/mol.
Sequence GCATACGGAAACGTGTGC (((.(((....))).))) has a Tm [1] of 55 °C and a folding enthalpy [2] of -50.6 kcal/mol.
With GCATAGCGAAAGCCTTGC (((..((....))..))) the Tm [1] was 36.9 °C and the folding enthalpy [2] was -13.9 kcal/mol.
With GCATAGCGAAAGCGCTGC (((..((....))..))) the Tm [1] was 51.3 °C and the folding enthalpy [2] was -16.5 kcal/mol.
